Reference: ChEMBL document CHEMBL1148636, “Novel analogues of degarelix incorporating hydroxy-, methoxy-, and pegylated-urea moieties at positions 3, 5, 6 and the N-terminus. Part III” (J Med Chem, 2006)
Numbered stars: 1 amine (or outer) side, 2 acyl side, 3 side chain; on linkers, the order of the positions; unused ones are H or OH. Square brackets hold non-standard residues; d marks the D form. Side chains are listed from the residue outwards. Peptide text beside a SMILES is read from it. * marks the point of attachment. Dihydroorotyl(S) = O=C1C[C@@H](C(=O)*)NC(=O)N1; dPhe(4-NH2) = Nc1ccc(C[C@@H](N)C(=O)O)cc1; dPhe(4-Cl) = N[C@H](Cc1ccc(Cl)cc1)C(=O)O; Phe(4-NH2) = Nc1ccc(C[C@H](N)C(=O)O)cc1; d2Nal = N[C@H](Cc1ccc2ccccc2c1)C(=O)O; Lys(iPr) = CC(C)NCCCC[C@H](N)C(=O)O; NHCH2CH2OCH2CH2OEt = CCOCCOCCN*; d3Pal = N[C@H](Cc1cccnc1)C(=O)O; Methoxycarbamoyl = CONC(=O)*; CO = O=C([*:1])[*:2]; Butyryl = CCCC(=O)*

Target: T1, Gonadotropin-releasing hormone receptor (Homo sapiens, UniProt P30968)
T1 sequence (P30968 whole entry): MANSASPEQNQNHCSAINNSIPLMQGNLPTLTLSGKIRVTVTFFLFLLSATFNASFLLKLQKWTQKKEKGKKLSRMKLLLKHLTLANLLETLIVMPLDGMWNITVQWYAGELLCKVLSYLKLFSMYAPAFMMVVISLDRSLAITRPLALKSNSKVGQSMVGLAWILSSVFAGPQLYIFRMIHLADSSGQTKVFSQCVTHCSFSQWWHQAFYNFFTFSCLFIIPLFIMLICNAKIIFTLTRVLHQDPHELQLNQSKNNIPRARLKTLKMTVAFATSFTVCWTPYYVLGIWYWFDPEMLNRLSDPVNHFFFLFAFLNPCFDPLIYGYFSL
Assay: Antagonist activity at human GnRH receptor expressed in HEK293 cells as inhibition of GnRH-induced LH secretion by reporter gene assay
Type: functional, cell-based
Procedure, shortened: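 HEK293 cells stably expressing cloned human GnRH receptor plus luciferase reporter under LH alpha subunit promoter; plated 5 × 10^4 cells/well, overnight 37 °C. Compounds in 1% DMSO, 11 half-log concentrations in duplicate, 10 min preincubation, then GnRH 1 nM final, ≥5 h at 37 °C; luminescence read. Percent of control fitted to IC50; geometric mean of ≥2 independent experiments.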

Compound	IC50 [nM]
CONC(=O)Nc1ccc(C[C@H](NC(=O)[C@H](CO)NC(=O)[C@@H](CCC(N)=O)NC(=O)[C@@H](Cc2ccc(Cl)cc2)NC(=O)[C@@H](Cc2ccc3ccccc3c2)NC(C)=O)C(=O)N[C@H](Cc2ccc(NC(=O)NOC)cc2)C(=O)N[C@@H](CC(C)C)C(=O)N[C@@H](CCCCNC(C)C)C(=O)N2CCC[C@H]2C(=O)N[C@H](C)C(N)=O)cc1	2.98
CCCCCCCC(=O)N[C@H](Cc1ccc2ccccc2c1)C(=O)N[C@H](Cc1ccc(Cl)cc1)C(=O)N[C@H](Cc1cccnc1)C(=O)N[C@@H](CO)C(=O)N[C@@H](Cc1ccc(NC(=O)NOC)cc1)C(=O)N[C@H](Cc1ccc(NC(N)=O)cc1)C(=O)N[C@@H](CC(C)C)C(=O)N[C@@H](CCCCNC(C)C)C(=O)N1CCC[C@H]1C(=O)N[C@H](C)C(N)=O	4.17
CCCCCCCC(=O)N[C@H](Cc1ccc2ccccc2c1)C(=O)N[C@H](Cc1ccc(Cl)cc1)C(=O)N[C@H](Cc1cccnc1)C(=O)N[C@@H](CO)C(=O)N[C@@H](Cc1ccc(NC(=O)NOC)cc1)C(=O)N[C@H](Cc1ccc(NC(=O)NOC)cc1)C(=O)N[C@@H](CC(C)C)C(=O)N[C@@H](CCCCNC(C)C)C(=O)N1CCC[C@H]1C(=O)N[C@H](C)C(N)=O	4.99
CCOCCOCCNC(=O)Nc1ccc(C[C@H](NC(=O)[C@H](CO)NC(=O)[C@@H](Cc2cccnc2)NC(=O)[C@@H](Cc2ccc(Cl)cc2)NC(=O)[C@@H](Cc2ccc3ccccc3c2)NC(=O)NCCOCCOCC)C(=O)N[C@H](Cc2ccc(NC(=O)NCCOCCOCC)cc2)C(=O)N[C@@H](CC(C)C)C(=O)N[C@@H](CCCCNC(C)C)C(=O)N2CCC[C@H]2C(=O)N[C@H](C)C(N)=O)cc1	2.55
CCOCCOCCNC(=O)Nc1ccc(C[C@@H](NC(=O)[C@H](Cc2ccc(NC(=O)[C@@H]3CC(=O)NC(=O)N3)cc2)NC(=O)[C@H](CO)NC(=O)[C@@H](Cc2cccnc2)NC(=O)[C@@H](Cc2ccc(Cl)cc2)NC(=O)[C@@H](Cc2ccc3ccccc3c2)NC(=O)NCCOCCOCC)C(=O)N[C@@H](CC(C)C)C(=O)N[C@@H](CCCCNC(C)C)C(=O)N2CCC[C@H]2C(=O)N[C@H](C)C(N)=O)cc1	4.55
CC(=O)N[C@H](Cc1ccc2ccccc2c1)C(=O)N[C@H](Cc1ccc(Cl)cc1)C(=O)N[C@H](CCNC(=O)NO)C(=O)N[C@@H](CO)C(=O)N[C@@H](Cc1ccc(NC(=O)[C@@H]2CC(=O)NC(=O)N2)cc1)C(=O)N[C@H](Cc1ccc(NC(N)=O)cc1)C(=O)N[C@@H](CC(C)C)C(=O)N[C@@H](CCCCNC(C)C)C(=O)N1CCC[C@H]1C(=O)N[C@H](C)C(N)=O	2.68
CC(=O)N[C@H](Cc1ccc2ccccc2c1)C(=O)N[C@H](Cc1ccc(Cl)cc1)C(=O)N[C@H](CNC(=O)NO)C(=O)N[C@@H](CO)C(=O)N[C@@H](Cc1ccc(NC(=O)[C@@H]2CC(=O)NC(=O)N2)cc1)C(=O)N[C@H](Cc1ccc(NC(N)=O)cc1)C(=O)N[C@@H](CC(C)C)C(=O)N[C@@H](CCCCNC(C)C)C(=O)N1CCC[C@H]1C(=O)N[C@H](C)C(N)=O	3.46

The next compounds have a lower IC50 than those just listed; values first:

IC50 [nM]	Compound
1.53	CONC(=O)Nc1ccc(C[C@H](NC(=O)[C@H](CO)NC(=O)[C@@H](Cc2cccnc2)NC(=O)[C@@H](Cc2ccc(Cl)cc2)NC(=O)[C@@H](Cc2ccc3ccccc3c2)NC(C)=O)C(=O)N[C@H](Cc2ccc(NC(=O)NOC)cc2)C(=O)N[C@@H](CC(C)C)C(=O)N[C@@H](CCCNC(=O)CNC(C)C)C(=O)N2CCC[C@H]2C(=O)N[C@H](C)C(N)=O)cc1
1.46	CCCC(=O)N[C@H](Cc1ccc2ccccc2c1)C(=O)N[C@H](Cc1ccc(Cl)cc1)C(=O)N[C@H](Cc1cccnc1)C(=O)N[C@@H](CO)C(=O)N[C@@H](Cc1ccc(NC(=O)NOC)cc1)C(=O)N[C@H](Cc1ccc(NC(N)=O)cc1)C(=O)N[C@@H](CC(C)C)C(=O)N[C@@H](CCCCNC(C)C)C(=O)N1CCC[C@H]1C(=O)N[C@H](C)C(N)=O
0.88	CCOCCOCCNC(=O)Nc1ccc(C[C@@H](NC(=O)[C@H](Cc2ccc(NC(=O)[C@@H]3CC(=O)NC(=O)N3)cc2)NC(=O)[C@H](CO)NC(=O)[C@@H](Cc2cccnc2)NC(=O)[C@@H](Cc2ccc(Cl)cc2)NC(=O)[C@@H](Cc2ccc3ccccc3c2)NC(C)=O)C(=O)N[C@@H](CC(C)C)C(=O)N[C@@H](CCCCNC(C)C)C(=O)N2CCC[C@H]2C(=O)N[C@H](C)C(N)=O)cc1 (Ac-[d2Nal][dPhe(4-Cl)][d3Pal]S[Phe(4-NH2)](Dihydroorotyl(S))[dPhe(4-NH2)]([CO-NHCH2CH2OCH2CH2OEt])L[Lys(iPr)]P[dA]-NH2)
2.13	CCCC(=O)N[C@H](Cc1ccc2ccccc2c1)C(=O)N[C@H](Cc1ccc(Cl)cc1)C(=O)N[C@H](Cc1cccnc1)C(=O)N[C@@H](CO)C(=O)N[C@@H](Cc1ccc(NC(=O)[C@@H]2CC(=O)NC(=O)N2)cc1)C(=O)N[C@H](Cc1ccc(NC(=O)NOC)cc1)C(=O)N[C@@H](CC(C)C)C(=O)N[C@@H](CCCCNC(C)C)C(=O)N1CCC[C@H]1C(=O)N[C@H](C)C(N)=O
2.04	CCOCCOCCNC(=O)Nc1ccc(C[C@H](NC(=O)[C@H](CO)NC(=O)[C@@H](Cc2cccnc2)NC(=O)[C@@H](Cc2ccc(Cl)cc2)NC(=O)[C@@H](Cc2ccc3ccccc3c2)NC(C)=O)C(=O)N[C@H](Cc2ccc(NC(=O)NCCOCCOCC)cc2)C(=O)N[C@@H](CC(C)C)C(=O)N[C@@H](CCCCNC(C)C)C(=O)N2CCC[C@H]2C(=O)N[C@H](C)C(N)=O)cc1
1.49	CONC(=O)NCC[C@@H](NC(=O)[C@@H](Cc1ccc(Cl)cc1)NC(=O)[C@@H](Cc1ccc2ccccc2c1)NC(C)=O)C(=O)N[C@@H](CO)C(=O)N[C@@H](Cc1ccc(NC(=O)NOC)cc1)C(=O)N[C@H](Cc1ccc(NC(=O)NOC)cc1)C(=O)N[C@@H](CC(C)C)C(=O)N[C@@H](CCCCNC(C)C)C(=O)N1CCC[C@H]1C(=O)N[C@H](C)C(N)=O
1.67	CONC(=O)NCCOCCOCCOCCOCCOCCOCCC(=O)Nc1ccc(C[C@@H](NC(=O)[C@H](Cc2ccc(NC(=O)NOC)cc2)NC(=O)[C@H](CO)NC(=O)[C@@H](Cc2cccnc2)NC(=O)[C@@H](Cc2ccc(Cl)cc2)NC(=O)[C@@H](Cc2ccc3ccccc3c2)NC(C)=O)C(=O)N[C@@H](CC(C)C)C(=O)N[C@@H](CCCCNC(C)C)C(=O)N2CCC[C@H]2C(=O)N[C@H](C)C(N)=O)cc1
1.37	CCCC(=O)N[C@H](Cc1ccc2ccccc2c1)C(=O)N[C@H](Cc1ccc(Cl)cc1)C(=O)N[C@H](Cc1cccnc1)C(=O)N[C@@H](CO)C(=O)N[C@@H](Cc1ccc(NC(=O)NOC)cc1)C(=O)N[C@H](Cc1ccc(NC(=O)NOC)cc1)C(=O)N[C@@H](CC(C)C)C(=O)N[C@@H](CCCCNC(C)C)C(=O)N1CCC[C@H]1C(=O)N[C@H](C)C(N)=O (Butyryl-[d2Nal][dPhe(4-Cl)][d3Pal]S[Phe(4-NH2)](Methoxycarbamoyl)[dPhe(4-NH2)](Methoxycarbamoyl)L[Lys(iPr)]P[dA]-NH2)
0.8	CC(=O)N[C@H](Cc1ccc2ccccc2c1)C(=O)N[C@H](Cc1ccc(Cl)cc1)C(=O)N[C@H](Cc1cccnc1)C(=O)N[C@@H](CO)C(=O)N[C@@H](Cc1ccc(NC(=O)[C@@H]2CC(=O)NC(=O)N2)cc1)C(=O)N[C@H](Cc1ccc(NC(=O)NO)cc1)C(=O)N[C@@H](CC(C)C)C(=O)N[C@@H](CCCCNC(C)C)C(=O)N1CCC[C@H]1C(=O)N[C@H](C)C(N)=O
1.69	CONC(=O)NCC[C@@H](NC(=O)[C@@H](Cc1ccc(Cl)cc1)NC(=O)[C@@H](Cc1ccc2ccccc2c1)NC(C)=O)C(=O)N[C@@H](CO)C(=O)N[C@@H](Cc1ccc(NC(=O)[C@@H]2CC(=O)NC(=O)N2)cc1)C(=O)N[C@H](Cc1ccc(NC(N)=O)cc1)C(=O)N[C@@H](CC(C)C)C(=O)N[C@@H](CCCCNC(C)C)C(=O)N1CCC[C@H]1C(=O)N[C@H](C)C(N)=O
